High-throughput results deposited in PubChem by The Scripps Research Institute Molecular Screening Center.
Shown are actives, neighbours in structure and some others; about 2.5% of the full set was active somewhere.
TDP2 absorb – TDP2 (human) inhibition, absorbance primary screen; inhibition, % at 12.8 µM; actives 0.34% (n = 370,000); O95551; recombinant TDP2, T5PNP hydrolysis, p-nitrophenol absorbance 415 nm;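 active means inhibition above the mean of all tested compounds plus 3 SD, set per campaign, cut at about 25% in these data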
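test system = human TDP2 enzyme | input = TDP2 enzyme at 120 nM final | medium = 50 mM Tris-HCl pH 7.5 with Mg2+, KCl, DTT, BSA | also added = T5PNP substrate, 5 mM | times = 2 h at 37 °C | technique = epi absorbance | benchmarks = high control without enzyme, low control DMSO plus TDP2 | replication = each compound tested once, singlicate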
PAD4 FP inh – inhibitors of human PAD4. Q9UM07. recombinant PAD4, RCA probe fluorescence polarization. inhibition, % at 6.36 µM. actives 0.41% (n = 330,000);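 active means percent inhibition above a cutoff equal to the mean of all tested compounds plus 3 SD, cut at about 15% in these data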
PRMT1 inh – inhibitors of human PRMT1 | inhibition, % at 2.79 µM | AID 652257 | recombinant PRMT1, activity-based probe fluorescence polarization | Q99873 | actives 1.3% (n = 370,000);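 active means inhibition above about 21% made by adding two undisclosed values, limit read from the data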
E coli Lon inh – inhibits E. coli Lon protease | purified E. coli Lon protease, fluorescence polarization | inhibition, % at 7.94 µM | actives 0.42% (n = 360,000); in the data active means inhibition above about 13%, passing the limit was not always enough
GSTO1 inh – GSTO1 inhibition, counter-screen for RBBP9 inhibitors. P78417. actives 1.1% (n = 300,000). inhibition, % at 5.96 µM. recombinant GSTO1, activity-based probe fluorescence polarization. AID 1974;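 active means inhibition above the campaign mean inhibition plus 3 SD, cut at about 35% in these data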
Target sequence (P78417 whole entry, looked up): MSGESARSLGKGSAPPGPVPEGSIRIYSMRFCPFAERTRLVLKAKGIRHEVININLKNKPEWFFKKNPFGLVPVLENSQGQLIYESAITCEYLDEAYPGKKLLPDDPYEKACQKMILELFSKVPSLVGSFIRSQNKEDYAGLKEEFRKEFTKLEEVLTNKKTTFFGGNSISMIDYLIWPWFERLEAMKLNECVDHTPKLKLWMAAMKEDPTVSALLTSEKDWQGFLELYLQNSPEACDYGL
eLon confirm – E. coli Lon inhibition confirmation; shares compounds with E coli Lon inh; AID 602230; inhibition, % at 7.94 µM; purified E. coli Lon, fluorescence polarization; actives 31% (n = 1,400); in the data active means inhibition above about 16%
Hits are given with their value; - = inactive; . = not tested or not shown.

SMILES	TDP2 absorb	PAD4 FP inh	PRMT1 inh	E coli Lon inh	GSTO1 inh	eLon confirm
O=C(CCc1nc2ccccc2[nH]1)Nc1ccccc1F	-	-	-	13.9	-	-
COc1cc(C(=O)OCC(=O)N2CCOCC2)c([N+](=O)[O-])cc1OC	-	-	-	18	-	-
O=C(O)C[C@H]1c2ccccc2S(=O)(=O)N1c1ccccc1	-	-	-	-	-	.
CCOC(=O)CSc1nc2cc(C)ccc2cc1C#N	-	-	-	27	-	-
O=C(N/N=C/C1C(c2ccccc2)C1(Cl)Cl)c1cccc(Cl)c1 (stereo unspecified)	-	-	-	22	-	-
COc1ccc(C2CC(c3c(O)cc(C)oc3=O)=NCCS2)c(OC)c1 (stereo unspecified)	.	-	.	-	-	.
N#CC1=C(N)Oc2cc(N)ccc2C1c1ccc(Cl)cc1 (stereo unspecified)	-	-	-	-	-	.
O=C(CCN1C(=O)S/C(=C\c2ccccc2)C1=O)Nc1ccc(O)cc1C(=O)O	-	-	-	19	-	-
CCCC(=O)N1CCN(c2ccc([N+](=O)[O-])cc2Cl)CC1	-	-	-	-	-	.
COc1ccc(Cl)cc1NC(=S)N1CCN(c2ccccn2)CC1	-	-	-	-	-	.
Cc1nc(CCNC(=O)CC2C(=O)NCCN2CC(C)(C)C)nc2c1CCC2 (stereo unspecified)	-	-	-	22	-	-
CCN=C1SC(C(=O)Nc2cccc(Cl)c2)CC(=O)N1CC (stereo unspecified)	-	-	-	-	-	.
C=C[C@]1(C)C=C2CC[C@H]3[C@@](C)(CCC[C@@]3(C)C(=O)O)[C@@H]2CC1	.	-	.	-	.	.
Cc1ccc(NC(=O)CSc2nc3ccccc3c(=O)n2CCCC(=O)NCC2CCCO2)cc1 (stereo unspecified)	-	-	-	-	-	.
CCOc1ccc(-n2c(Cc3cc(=O)[nH]c(=O)[nH]3)nnc2SCC(=O)OC)cc1	-	-	-	15.8	-	-
CCC(C)c1ccc(NC(=O)COC(=O)CCNS(=O)(=O)c2cccs2)cc1 (stereo unspecified)	-	-	-	25.9	.	45.1
COc1ccc(-c2noc(C3CCCN(C(=O)N[C@@H]4C[C@H]4c4ccccc4)C3)n2)cc1 (stereo partly specified)	-	.	-	.	.	.
OCCN1CCCC12CCC(c1ccccc1)CC2 (stereo unspecified)	-	.	-	.	.	.
CCCCCCCCN1C(=O)[C@@H](CC(=O)NCc2ccc(C)o2)C[C@@]2(C(=O)OC)C1=C[C@H](COCc1ccccc1)O[C@@H]2C	-	.	-	.	.	.
Cc1ccc(CNC(=O)C(OC(=O)c2cccs2)C(C)C)cc1 (stereo unspecified)	-	-	-	28.3	-	-
CC(C)C[C@H]1COc2cccc(N3CCSCC3)c2S(=O)(=O)N1C	-	.	-	.	.	.
C=CCN1C(=O)[C@@H](CC(=O)NCc2cccs2)[C@]2(C(=O)OCC)CCCCC/C=C/12	-	.	-	.	.	.
N#Cc1nc(NCC(F)F)nc(Nc2cc(F)cc(F)c2)n1	-	-	-	-	.	.
COc1ccc(Cn2c(NC(=O)c3ccccc3)nc(Cc3ccccc3)c2Cc2ccccc2)cc1	-	.	-	.	.	.
CC(C)[C@H](NC(=O)OC(C)(C)C)C(=O)N1CCC(C(=O)N[C@@H](C)C(=O)Nc2ccc(F)cc2)CC1	-	-	-	19	-	-
SMILES	TDP2 absorb	PAD4 FP inh	PRMT1 inh	E coli Lon inh	GSTO1 inh	eLon confirm
Cc1ccc(OCC(=O)N2CCN(S(C)(=O)=O)CC2)cc1	-	-	-	50	-	-
CN(C)CCCN1C(=O)c2cccc3c([N+](=O)[O-])ccc(c23)C1=O	-	-	-	131	-	43
N#Cc1ccc(OC[C@@H](O)CN2CCC(C(O)(c3ccccc3)c3ccccc3)CC2)cc1F	-	.	-	.	.	.
CCCOc1ccc(/C=c2\sc3nc(-c4ccco4)nn3c2=O)cc1OCC	-	-	-	-	-	.
O=c1[nH]c2cc3ccccc3cc2nc1C(F)(F)F	-	-	-	25.7	-	37.4
CCN(CC)c1ccc(C=Nc2cccnc2Cl)c(O)c1	-	-	-	16	-	-
O=C(NCc1ccncc1)c1c(F)c(F)c(F)c(F)c1F	-	-	-	-	-	.
CC(C)C(=O)NNS(=O)(=O)c1ccccc1[N+](=O)[O-]	-	-	-	15	-	-
Cc1ccc(NC(=O)COC(=O)CCc2c[nH]c(=O)[nH]2)cc1	-	-	-	31	-	52
CCCCNC(=O)C[C@H]1C[C@@]2(C(=O)OC)C(=C[C@H](C3CCCC3)O[C@@H]2C)N(CCc2ccc(OC)c(OC)c2)C1=O	-	.	-	.	.	.
